Experimental data published in ChEMBL document CHEMBL1240474, “Pharmacological evaluation and characterizations of newly synthesized 1,2,4-triazoles” (2010).
≈ marks a conversion by molar mass, not a printed value.

Experiments:
Format in all cases: functional
Aspergillus clavatus = test: Antifungal activity against Aspergillus clavatus MTCC 1323 by broth microdilution method
[1] = test system: Mycobacterium tuberculosis; test: Antimycobacterial activity against Mycobacterium tuberculosis H37Rv after up to 28 days; conditions: 672 h
Summary of the method: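 Lowenstein-Jensen agar dilution against M. tuberculosis H37Rv. Compounds were made up as 2000 µg/ml DMSO stocks and added to liquid L.J. medium at primary levels of 1000, 500 and 250 µg/ml and secondary levels of 200–3.25 µg/ml. The medium was inspissated, held 24 h at 37 °C, then streaked with bacilli from saline suspension. Growth was read at 12, 22 and 28 days against drug-free controls. MIC was the lowest concentration giving no colonies or fewer than 20.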

Aspergillus niger = test: Antifungal activity against Aspergillus niger MTCC 282 by broth microdilution method
Candida albicans = test: Antifungal activity against Candida albicans MTCC 227 by broth microdilution method
Pseudomonas aeruginosa = test: Antibacterial activity against Pseudomonas aeruginosa MTCC 2488 by broth microdilution method
Summary of the method: (§1)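 Serial dilutions in Mueller Hinton broth, drugs diluted in DMSO from a 2000 µg/ml stock, inoculum adjusted by turbidity to 10⁸ CFU/ml, ampicillin as reference. Primary screen at 500, 250 and 125 µg/ml; actives retested at 100 down to 1.5625 µg/ml. Incubated overnight at 37 °C.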

Escherichia coli = test: Antibacterial activity against Escherichia coli MTCC 443 by broth microdilution method; summary of the method: as §1
Streptococcus pyogenes = test: Antibacterial activity against Streptococcus pyogenes MTCC 442 by broth microdilution method; summary of the method: as §1
Staphylococcus aureus = test: Antibacterial activity against Staphylococcus aureus MTCC 96 by broth microdilution method; summary of the method: as §1
[2] = test system: Mycobacterium tuberculosis; test: Antimycobacterial activity against Mycobacterium tuberculosis H37Rv at MIC concentration after up to 28 days

Row | Compound | MIC (Aspergillus clavatus) | MIC [1] | MIC (Aspergillus niger) | MIC (Candida albicans) | MIC (Pseudomonas aeruginosa) | MIC (Escherichia coli) | MIC (Streptococcus pyogenes) | MIC (Staphylococcus aureus) | inhibition (INH) [2]
1 | NNc1nc2ccc(F)cc2s1 | > 1000 µg/mL | 250 µg/mL (≈ 1360 µM) | > 1000 µg/mL | 250 µg/mL (≈ 1360 µM) | 250 µg/mL (≈ 1360 µM) | 250 µg/mL (≈ 1360 µM) | 250 µg/mL (≈ 1360 µM) | 500 µg/mL (≈ 2730 µM) | 98%
2 | NNc1nc2ccc(Br)cc2s1 | 500 µg/mL (≈ 2050 µM) | 500 µg/mL (≈ 2050 µM) | 500 µg/mL (≈ 2050 µM) | 500 µg/mL (≈ 2050 µM) | 500 µg/mL (≈ 2050 µM) | 500 µg/mL (≈ 2050 µM) | 500 µg/mL (≈ 2050 µM) | 250 µg/mL (≈ 1020 µM) | 97%
3 | NNc1nc2ccc([N+](=O)[O-])cc2s1 | 1000 µg/mL (≈ 4760 µM) | 250 µg/mL (≈ 1190 µM) | 500 µg/mL (≈ 2380 µM) | 500 µg/mL (≈ 2380 µM) | 250 µg/mL (≈ 1190 µM) | 250 µg/mL (≈ 1190 µM) | 500 µg/mL (≈ 2380 µM) | 500 µg/mL (≈ 2380 µM) | 99%
4 | Cc1ccc2nc(NN)sc2c1 | > 1000 µg/mL | 1000 µg/mL (≈ 5580 µM) | 1000 µg/mL (≈ 5580 µM) | 250 µg/mL (≈ 1390 µM) | 500 µg/mL (≈ 2790 µM) | 100 µg/mL (≈ 558 µM) | 250 µg/mL (≈ 1390 µM) | 250 µg/mL (≈ 1390 µM) | 98%
5 | COc1ccc2nc(NN)sc2c1 | 250 µg/mL (≈ 1280 µM) | 50 µg/mL (≈ 256 µM) | 500 µg/mL (≈ 2560 µM) | 500 µg/mL (≈ 2560 µM) | 125 µg/mL (≈ 640 µM) | 62.5 µg/mL (≈ 320 µM) | 250 µg/mL (≈ 1280 µM) | 200 µg/mL (≈ 1020 µM) | 99%
6 | NNc1nc2ccc(Cl)cc2s1 | 250 µg/mL (≈ 1250 µM) | 200 µg/mL (≈ 1000 µM) | 200 µg/mL (≈ 1000 µM) | 250 µg/mL (≈ 1250 µM) | 125 µg/mL (≈ 626 µM) | 100 µg/mL (≈ 501 µM) | 500 µg/mL (≈ 2500 µM) | 500 µg/mL (≈ 2500 µM) | 99%
7 | Cc1cccc2sc(NN)nc12 | 200 µg/mL (≈ 1120 µM) | 500 µg/mL (≈ 2790 µM) | 250 µg/mL (≈ 1390 µM) | 500 µg/mL (≈ 2790 µM) | 250 µg/mL (≈ 1390 µM) | 250 µg/mL (≈ 1390 µM) | 500 µg/mL (≈ 2790 µM) | 500 µg/mL (≈ 2790 µM) | 98%
8 | NNc1nc2c([N+](=O)[O-])cccc2s1 | 200 µg/mL (≈ 951 µM) | 500 µg/mL (≈ 2380 µM) | 250 µg/mL (≈ 1190 µM) | 200 µg/mL (≈ 951 µM) | 250 µg/mL (≈ 1190 µM) | 500 µg/mL (≈ 2380 µM) | 250 µg/mL (≈ 1190 µM) | 500 µg/mL (≈ 2380 µM) | 98%
9 | NNc1nc2cc(Cl)c(Cl)cc2s1 | 1000 µg/mL (≈ 4270 µM) | 250 µg/mL (≈ 1070 µM) | 500 µg/mL (≈ 2140 µM) | 500 µg/mL (≈ 2140 µM) | 125 µg/mL (≈ 534 µM) | 100 µg/mL (≈ 427 µM) | 500 µg/mL (≈ 2140 µM) | 250 µg/mL (≈ 1070 µM) | 99%
10 | NNc1nc2c(Cl)cccc2s1 | 500 µg/mL (≈ 2500 µM) | 100 µg/mL (≈ 501 µM) | 500 µg/mL (≈ 2500 µM) | 1000 µg/mL (≈ 5010 µM) | 250 µg/mL (≈ 1250 µM) | 250 µg/mL (≈ 1250 µM) | 500 µg/mL (≈ 2500 µM) | 500 µg/mL (≈ 2500 µM) | 99%
11 | Cc1ccc(-c2nnc(-c3cccnc3)o2)cc1 | 500 µg/mL (≈ 2110 µM) | 500 µg/mL (≈ 2110 µM) | 500 µg/mL (≈ 2110 µM) | 1000 µg/mL (≈ 4210 µM) | 100 µg/mL (≈ 421 µM) | 250 µg/mL (≈ 1050 µM) | 250 µg/mL (≈ 1050 µM) | 100 µg/mL (≈ 421 µM) | 98%
12 | Cc1ccc(-c2nnc(-c3cccnc3)n2Nc2nc3ccc(F)cc3s2)cc1 | 250 µg/mL (≈ 621 µM) | 200 µg/mL (≈ 497 µM) | 500 µg/mL (≈ 1240 µM) | 500 µg/mL (≈ 1240 µM) | 250 µg/mL (≈ 621 µM) | 250 µg/mL (≈ 621 µM) | 100 µg/mL (≈ 248 µM) | 125 µg/mL (≈ 311 µM) | 98%
13 | Cc1ccc(-c2nnc(-c3cccnc3)n2Nc2nc3ccc(Br)cc3s2)cc1 | 1000 µg/mL (≈ 2160 µM) | 50 µg/mL (≈ 108 µM) | 500 µg/mL (≈ 1080 µM) | 1000 µg/mL (≈ 2160 µM) | 100 µg/mL (≈ 216 µM) | 100 µg/mL (≈ 216 µM) | 125 µg/mL (≈ 270 µM) | 125 µg/mL (≈ 270 µM) | 99%
14 | Cc1ccc(-c2nnc(-c3cccnc3)n2Nc2nc3ccc([N+](=O)[O-])cc3s2)cc1 | 500 µg/mL (≈ 1160 µM) | 200 µg/mL (≈ 466 µM) | 500 µg/mL (≈ 1160 µM) | 500 µg/mL (≈ 1160 µM) | 200 µg/mL (≈ 466 µM) | 100 µg/mL (≈ 233 µM) | 125 µg/mL (≈ 291 µM) | 250 µg/mL (≈ 582 µM) | 98%
15 | Cc1ccc(-c2nnc(-c3cccnc3)n2Nc2nc3ccc(C)cc3s2)cc1 | > 1000 µg/mL | 50 µg/mL (≈ 125 µM) | 1000 µg/mL (≈ 2510 µM) | 500 µg/mL (≈ 1250 µM) | 250 µg/mL (≈ 627 µM) | 125 µg/mL (≈ 314 µM) | 100 µg/mL (≈ 251 µM) | 100 µg/mL (≈ 251 µM) | 99%
16 | COc1ccc2nc(Nn3c(-c4ccc(C)cc4)nnc3-c3cccnc3)sc2c1 | 1000 µg/mL (≈ 2410 µM) | 62.5 µg/mL (≈ 151 µM) | 500 µg/mL (≈ 1210 µM) | 250 µg/mL (≈ 603 µM) | 125 µg/mL (≈ 302 µM) | 250 µg/mL (≈ 603 µM) | 250 µg/mL (≈ 603 µM) | 250 µg/mL (≈ 603 µM) | 99%
17 | Cc1ccc(-c2nnc(-c3cccnc3)n2Nc2nc3ccc(Cl)cc3s2)cc1 | 250 µg/mL (≈ 597 µM) | 100 µg/mL (≈ 239 µM) | 500 µg/mL (≈ 1190 µM) | 500 µg/mL (≈ 1190 µM) | 125 µg/mL (≈ 298 µM) | 250 µg/mL (≈ 597 µM) | 500 µg/mL (≈ 1190 µM) | 500 µg/mL (≈ 1190 µM) | 99%
18 | Cc1ccc(-c2nnc(-c3cccnc3)n2Nc2nc3c(C)cccc3s2)cc1 | 200 µg/mL (≈ 502 µM) | 500 µg/mL (≈ 1250 µM) | 250 µg/mL (≈ 627 µM) | 100 µg/mL (≈ 251 µM) | 500 µg/mL (≈ 1250 µM) | 250 µg/mL (≈ 627 µM) | 250 µg/mL (≈ 627 µM) | 500 µg/mL (≈ 1250 µM) | 98%
19 | Cc1ccc(-c2nnc(-c3cccnc3)n2Nc2nc3c([N+](=O)[O-])cccc3s2)cc1 | 500 µg/mL (≈ 1160 µM) | 50 µg/mL (≈ 116 µM) | 500 µg/mL (≈ 1160 µM) | 1000 µg/mL (≈ 2330 µM) | 25 µg/mL (≈ 58.2 µM) | 12.5 µg/mL (≈ 29.1 µM) | 250 µg/mL (≈ 582 µM) | 500 µg/mL (≈ 1160 µM) | 99%
20 | Cc1ccc(-c2nnc(-c3cccnc3)n2Nc2nc3cc(Cl)c(Cl)cc3s2)cc1 | 250 µg/mL (≈ 551 µM) | 100 µg/mL (≈ 221 µM) | 500 µg/mL (≈ 1100 µM) | 200 µg/mL (≈ 441 µM) | 500 µg/mL (≈ 1100 µM) | 100 µg/mL (≈ 221 µM) | 500 µg/mL (≈ 1100 µM) | 250 µg/mL (≈ 551 µM) | 99%
21 | Cc1ccc(-c2nnc(-c3cccnc3)n2Nc2nc3c(Cl)cccc3s2)cc1 | 1000 µg/mL (≈ 2390 µM) | 25 µg/mL (≈ 59.7 µM) | > 1000 µg/mL | 500 µg/mL (≈ 1190 µM) | 500 µg/mL (≈ 1190 µM) | 125 µg/mL (≈ 298 µM) | 500 µg/mL (≈ 1190 µM) | 250 µg/mL (≈ 597 µM) | 99%
22 | CC1(C)S[C@@H]2[C@H](NC(=O)[C@H](N)c3ccccc3)C(=O)N2[C@H]1C(=O)O [AMPICILLIN] | – | – | – | – | 100 µg/mL (≈ 286 µM) | 100 µg/mL (≈ 286 µM) | 100 µg/mL (≈ 286 µM) | 250 µg/mL (≈ 715 µM) | –
23 | COC1=CC(=O)C[C@@H](C)[C@]12Oc1c(Cl)c(OC)cc(OC)c1C2=O [GRISEOFULVIN] | 100 µg/mL (≈ 283 µM) | – | 100 µg/mL (≈ 283 µM) | 500 µg/mL (≈ 1420 µM) | – | – | – | – | –
24 | CO[C@H]1/C=C/O[C@@]2(C)Oc3c(C)c(O)c4c(O)c(c(/C=N/N5CCN(C)CC5)c(O)c4c3C2=O)NC(=O)/C(C)=C\C=C\[C@H](C)[C@H](O)[C@@H](C)[C@@H](O)[C@@H](C)[C@H](OC(C)=O)[C@@H]1C [RIFAMPIN] | – | 40 µg/mL (≈ 48.6 µM) | – | – | – | – | – | – | 98%
